Values after ≈ are worked out from the molar mass of the structure shown.
How the values were obtained:
[1] = tested on: Mycobacterium tuberculosis; assay: Antimycobacterial activity against Mycobacterium tuberculosis H37Rv ATCC 27294 assessed as inhibition of bacterial growth under GAST medium condition after 7 to 14 days by broth microdilution method; assay type: functional; details: time 7-14 day
Summary of the method: (§1)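 Mtb H37Rv ATCC 27294 by broth microdilution in GAST or 7H9 base with 5 g/L BSA fraction V, 0.8 g/L NaCl and 0.05% tyloxapol. Carbon source was 20 mM glycerol/10 mM glucose or 0.05 mM sodium palmitate. Compounds came from DMSO stocks with DMSO-only controls. Inoculum was 10⁴-10⁵ cells; growth was read at 7 and 14 days. MIC is the concentration giving >99% growth inhibition; runs were in triplicate.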

[2] = target: T1, Long-chain-fatty-acid--AMP ligase FadD28 (Mycobacterium tuberculosis, UniProt P9WQ59); assay: Inhibition of Mycobacterium tuberculosis H37Rv FAAL28 Spectra expressed in Escherichia coli BL21(DE3) cells assessed as cleavage of MEsG by spectroscopic analysis; details: read-out: Ki(app)
T1 sequence (P9WQ59 whole entry): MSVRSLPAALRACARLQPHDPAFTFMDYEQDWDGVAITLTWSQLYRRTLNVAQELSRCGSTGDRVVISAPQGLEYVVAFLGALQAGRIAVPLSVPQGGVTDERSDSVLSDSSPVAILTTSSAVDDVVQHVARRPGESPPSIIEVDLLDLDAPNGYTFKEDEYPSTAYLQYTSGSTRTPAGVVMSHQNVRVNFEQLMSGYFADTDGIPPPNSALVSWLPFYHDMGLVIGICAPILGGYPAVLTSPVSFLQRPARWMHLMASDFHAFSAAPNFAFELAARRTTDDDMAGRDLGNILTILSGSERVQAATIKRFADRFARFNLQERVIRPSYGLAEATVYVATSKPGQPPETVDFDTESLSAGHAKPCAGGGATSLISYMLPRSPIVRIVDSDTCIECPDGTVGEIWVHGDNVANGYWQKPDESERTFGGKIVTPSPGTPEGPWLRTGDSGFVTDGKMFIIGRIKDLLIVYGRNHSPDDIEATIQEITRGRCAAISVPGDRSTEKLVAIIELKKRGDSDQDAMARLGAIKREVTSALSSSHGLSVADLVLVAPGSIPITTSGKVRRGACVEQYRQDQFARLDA
Summary of the method: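 Coupled continuous assay with pyrophosphatase (0.04 U) and nucleoside phosphorylase (0.1 U), using 0.45 μM FAAL28 and 33 μM tetradecanoic acid. Buffer was 50 mM Tris·HCl pH 8.0 with 2.5 mM ATP, 5 mM MgCl₂, 0.5 mM DTT, 150 mM hydroxylamine and 0.2 mM MesG. Apparent Ki came from a Morrison equation fit.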

[3] = target: T2, Medium/long-chain-fatty-acid--CoA/3-oxocholest-4-en-26-oate--CoA ligase (Mycobacterium tuberculosis, UniProt P9WQ51); assay: Inhibition of Mycobacterium tuberculosis H37Rv FACL19 Spectra expressed in Escherichia coli BL21(DE3) cells assessed as cleavage of MEsG by spectroscopic analysis; details: read-out: Ki(app)
T2 sequence (P9WQ51 whole entry): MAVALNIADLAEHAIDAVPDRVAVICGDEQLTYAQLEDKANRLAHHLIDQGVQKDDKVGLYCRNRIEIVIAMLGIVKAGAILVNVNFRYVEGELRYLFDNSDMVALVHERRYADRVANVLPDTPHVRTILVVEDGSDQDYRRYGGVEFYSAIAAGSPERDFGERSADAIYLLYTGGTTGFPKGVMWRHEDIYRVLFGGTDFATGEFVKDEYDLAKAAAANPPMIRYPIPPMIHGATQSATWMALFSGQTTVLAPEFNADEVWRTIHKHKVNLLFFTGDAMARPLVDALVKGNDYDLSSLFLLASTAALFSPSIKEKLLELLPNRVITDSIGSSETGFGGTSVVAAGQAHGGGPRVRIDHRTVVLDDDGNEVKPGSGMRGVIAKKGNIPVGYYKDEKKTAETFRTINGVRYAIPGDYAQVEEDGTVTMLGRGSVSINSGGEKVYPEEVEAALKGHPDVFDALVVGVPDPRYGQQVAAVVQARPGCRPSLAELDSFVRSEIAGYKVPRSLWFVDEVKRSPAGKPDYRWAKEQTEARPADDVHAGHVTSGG
Summary of the method: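 FACL19 (0.167 μM) with 250 μM dodecanoic acid in a coupled MesG assay with pyrophosphatase and nucleoside phosphorylase. Buffer was 50 mM Tris·HCl pH 8.0 with 2.5 mM ATP, 5 mM MgCl₂, 0.5 mM DTT and 150 mM hydroxylamine. Apparent Ki came from a Morrison tight-binding fit.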

Vero = assay: Cytotoxicity against African green monkey Vero cells assessed as reduction in cell viability after 72 hrs by MTT assay; assay type: cell-based; details: Chlorocebus sabaeus
Summary of the method: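 Vero cells were seeded at (2.5–5.0) × 10⁴ per well in MEM with 5% FBS and penicillin/streptomycin. Compounds were added from 20 mM DMSO stocks to a final 100 μM. Controls were 0.5% and 50% DMSO, all in triplicate. After 72 h at 37 °C in 5% CO₂, cells got 1 mg/mL MTT for 3 h. Formazan was dissolved in isopropanol and read at 570/650 nm, with viability expressed relative to DMSO control.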

[4] = tested on: Mycobacterium tuberculosis; assay: Antimycobacterial activity against Mycobacterium tuberculosis H37Rv ATCC 27294 assessed as inhibition of bacterial growth under 7H9 medium condition after 7 to 14 days by broth microdilution method; assay type: functional; details: time 7-14 day; summary of the method: as §1
[5] = tested on: Mycobacterium tuberculosis; assay: Antimycobacterial activity against Mycobacterium tuberculosis H37Rv ATCC 27294 assessed as inhibition of bacterial growth under 7H9 medium condition after 7 to 14 days in presence of palmitate by broth microdilution method; assay type: functional; details: time 7-14 day; summary of the method: as §1

| SMILES | MIC [1] | Ki [2] | Ki [3] | IC50 (Vero) | MIC [4] | MIC [5] |
| --- | --- | --- | --- | --- | --- | --- |
| Nc1ncnc2c1ncn2[C@@H]1O[C@H](COS(=O)(=O)NC(=O)CCCCCCCCCCOc2cccc(Cl)c2)[C@@H](O)[C@H]1O | 25 µM (≈ 16 µg/mL) | 0.5 µM | 26.4 µM |  |  |  |
| Nc1ncnc2c1ncn2[C@@H]1O[C@H](CNS(=O)(=O)NC(=O)CCCCCCCCCCOc2ccccc2)[C@@H](O)[C@H]1O | 1.56 µM (≈ 0.945 µg/mL) | 3.1 µM | > 100 µM |  |  |  |
| CCCCCC(=O)NS(=O)(=O)OC[C@H]1O[C@@H](n2cnc3c(N)ncnc32)[C@H](O)[C@@H]1O | 100 µM (≈ 44.4 µg/mL) | > 100 µM | > 100 µM | 48.6 µM | > 100 µM | > 100 µM |
| CCCCCCCCCCCCCCCCCCCC(=O)NS(=O)(=O)OC[C@H]1O[C@@H](n2cnc3c(N)ncnc32)[C@H](O)[C@@H]1O | > 100 µM |  |  | 0.1 µM | > 100 µM | > 100 µM |
| COc1cccc(OCCCCCCCCCCC(=O)NS(=O)(=O)OC[C@H]2O[C@@H](n3cnc4c(N)ncnc43)[C@H](O)[C@@H]2O)c1 | 25 µM (≈ 15.9 µg/mL) | 1.7 µM | > 100 µM |  |  |  |
| Nc1ncnc2c1ncn2[C@@H]1O[C@H](COS(=O)(=O)NC(=O)CCCCCCCCCCSc2ccccc2)[C@@H](O)[C@H]1O | > 50 µM | 6.3 µM | 41.6 µM |  |  |  |
| Nc1ncnc2c1ncn2[C@@H]1O[C@H](COS(=O)(=O)NC(=O)CCCCCCCCCCOc2cccc(C(F)(F)F)c2)[C@@H](O)[C@H]1O | 25 µM (≈ 16.9 µg/mL) | 4.4 µM | 13.5 µM |  |  |  |
| Nc1ncnc2c1ncn2[C@@H]1O[C@H](COS(=O)(=O)NC(=O)CCCCCCCCCCOc2cccc3ccccc23)[C@@H](O)[C@H]1O | > 50 µM | 25.2 µM | 9.64 µM |  |  |  |
| Nc1ncnc2c1ncn2[C@@H]1O[C@H](COS(=O)(=O)NC(=O)CCCCCCCCCCCOc2ccccc2)[C@@H](O)[C@H]1O | 12.5 µM (≈ 7.76 µg/mL) | 2.6 µM | > 100 µM |  |  |  |
| Nc1ncnc2c1ncn2[C@@H]1O[C@H](COS(=O)(=O)NC(=O)CCCCCCCCCCOc2ccc(Br)cc2)[C@@H](O)[C@H]1O | > 50 µM | 4 µM | 10.4 µM |  |  |  |
| CCCCCCCC(=O)NS(=O)(=O)OC[C@H]1O[C@@H](n2cnc3c(N)ncnc32)[C@H](O)[C@@H]1O | 12.5 µM (≈ 5.91 µg/mL) | > 100 µM | > 100 µM | 6 µM | 100 µM (≈ 47.3 µg/mL) | > 100 µM |
| Nc1ncnc2c1ncn2[C@@H]1O[C@H](COS(=O)(=O)NC(=O)CCCCCCCCCCOc2ccc3ccccc3c2)[C@@H](O)[C@H]1O | > 50 µM | 1.88 µM | 20.4 µM |  |  |  |
| Nc1ncnc2c1ncn2[C@@H]1O[C@H](COS(=O)(=O)NC(=O)CCCCCCCCCCOc2ccc(Cl)cc2)[C@@H](O)[C@H]1O | 6.25 µM (≈ 4.01 µg/mL) | 2.2 µM | 13.7 µM |  |  |  |
| CCCCCCCCCCCCCCCCCC(=O)NS(=O)(=O)OC[C@H]1O[C@@H](n2cnc3c(N)ncnc32)[C@H](O)[C@@H]1O | 100 µM (≈ 61.3 µg/mL) | 0.5 µM | 2.4 µM | 0.1 µM | 100 µM (≈ 61.3 µg/mL) | > 100 µM |
| Nc1ncnc2c1ncn2[C@@H]1O[C@H](COS(=O)(=O)NC(=O)CCCCCCCCCCNc2ccccc2)[C@@H](O)[C@H]1O | 12.5 µM (≈ 7.57 µg/mL) | 7.3 µM | 63.4 µM |  |  |  |
| COc1ccc(OCCCCCCCCCCC(=O)NS(=O)(=O)OC[C@H]2O[C@@H](n3cnc4c(N)ncnc43)[C@H](O)[C@@H]2O)cc1 | > 50 µM | 6.6 µM | > 100 µM |  |  |  |

| SMILES | MIC [1] | Ki [2] | Ki [3] | IC50 (Vero) | MIC [4] | MIC [5] |
| --- | --- | --- | --- | --- | --- | --- |
| Nc1ncnc2c1ncn2[C@@H]1O[C@H](COS(=O)(=O)NC(=O)CCCCCCCCCCOc2cccc(F)c2)[C@@H](O)[C@H]1O | 25 µM (≈ 15.6 µg/mL) | 1.6 µM | 7.3 µM |  |  |  |
| Nc1ncnc2c1ncn2[C@@H]1O[C@H](COS(=O)(=O)NC(=O)CCCCCCCCCCOc2ccccc2C(F)(F)F)[C@@H](O)[C@H]1O | > 50 µM | 1.3 µM | 28.5 µM |  |  |  |
| CCCCCCCCCCCCCC(=O)NS(=O)(=O)OC[C@H]1O[C@@H](n2cnc3c(N)ncnc32)[C@H](O)[C@@H]1O | 0.39 µM (≈ 0.217 µg/mL) | 1.4 µM | 10 µM | 0.9 µM | 50 µM (≈ 27.8 µg/mL) | 100 µM |
| Nc1ncnc2c1ncn2[C@@H]1O[C@H](CNS(=O)(=O)OCCCCCCCCCCCOc2ccccc2)[C@@H](O)[C@H]1O | > 50 µM | > 100 µM | > 100 µM |  |  |  |
| CCCCCCCCCCCCCCCC(=O)NS(=O)(=O)OC[C@H]1O[C@@H](n2cnc3c(N)ncnc32)[C@H](O)[C@@H]1O | 6.25 µM (≈ 3.65 µg/mL) | 1 µM |  | 0.3 µM | 100 µM (≈ 58.5 µg/mL) | > 100 µM |
| Nc1ncnc2c1ncn2[C@@H]1O[C@H](COS(=O)(=O)NC(=O)CCCCCCCCCCOc2ccccc2Cl)[C@@H](O)[C@H]1O | > 50 µM | 3.6 µM | > 100 µM |  |  |  |
| Nc1ncnc2c1ncn2[C@@H]1O[C@H](COS(=O)(=O)NCCCCCCCCCCCOc2ccccc2)[C@@H](O)[C@H]1O | > 50 µM | > 100 µM | > 100 µM |  |  |  |
| Nc1ncnc2c1ncn2[C@@H]1O[C@H](COS(=O)(=O)NC(=O)CCCCCCCCCCOc2ccc(F)cc2)[C@@H](O)[C@H]1O | 12.5 µM (≈ 7.81 µg/mL) | 0.3 µM | 11.4 µM |  |  |  |
| Nc1ncnc2c1ncn2[C@@H]1O[C@H](COS(=O)(=O)NC(=O)CCCCCCCCCCOc2ccccc2F)[C@@H](O)[C@H]1O | > 50 µM | 1.5 µM | > 100 µM |  |  |  |
| Nc1ncnc2c1ncn2[C@@H]1O[C@H](COS(=O)(=O)NC(=O)CCCCCCCCCCOc2ccc(C(F)(F)F)cc2)[C@@H](O)[C@H]1O | 25 µM (≈ 16.9 µg/mL) | 15.6 µM | 34.4 µM |  |  |  |
| COc1ccccc1OCCCCCCCCCCC(=O)NS(=O)(=O)OC[C@H]1O[C@@H](n2cnc3c(N)ncnc32)[C@H](O)[C@@H]1O | > 50 µM | > 100 µM | > 100 µM |  |  |  |
| CCCC(=O)NS(=O)(=O)OC[C@H]1O[C@@H](n2cnc3c(N)ncnc32)[C@H](O)[C@@H]1O | > 100 µM | > 100 µM | > 100 µM | 81.4 µM | > 100 µM | > 100 µM |
| C#CCCCCCCCCC(=O)NS(=O)(=O)OC[C@H]1O[C@@H](n2cnc3c(N)ncnc32)[C@H](O)[C@@H]1O | 1.56 µM (≈ 0.796 µg/mL) | > 100 µM | > 100 µM | 9.7 µM | 50 µM (≈ 25.5 µg/mL) | 50 µM |
| Nc1ncnc2c1ncn2[C@@H]1O[C@H](COS(=O)(=O)NC(=O)CCCCCCCCCOc2ccccc2)[C@@H](O)[C@H]1O | 50 µM (≈ 29.6 µg/mL) | 6.7 µM | > 100 µM |  |  |  |
| CCCCCCCCCC(=O)NS(=O)(=O)OC[C@H]1O[C@@H](n2cnc3c(N)ncnc32)[C@H](O)[C@@H]1O | 1.56 µM (≈ 0.781 µg/mL) | 88 µM | > 100 µM | 10.1 µM | 100 µM (≈ 50.1 µg/mL) | > 100 µM |
